DNMT1 block – DNMT1 (human) enzyme inhibition; DNMT1 molecular beacon, Hinp1I cleavage, fluorescence; inhibition (reported as % activation of signal), % at 10 µM; 360,000 tested, 0.83% active; AID 588458
Target sequence (P26358 504-1616 limits assumed): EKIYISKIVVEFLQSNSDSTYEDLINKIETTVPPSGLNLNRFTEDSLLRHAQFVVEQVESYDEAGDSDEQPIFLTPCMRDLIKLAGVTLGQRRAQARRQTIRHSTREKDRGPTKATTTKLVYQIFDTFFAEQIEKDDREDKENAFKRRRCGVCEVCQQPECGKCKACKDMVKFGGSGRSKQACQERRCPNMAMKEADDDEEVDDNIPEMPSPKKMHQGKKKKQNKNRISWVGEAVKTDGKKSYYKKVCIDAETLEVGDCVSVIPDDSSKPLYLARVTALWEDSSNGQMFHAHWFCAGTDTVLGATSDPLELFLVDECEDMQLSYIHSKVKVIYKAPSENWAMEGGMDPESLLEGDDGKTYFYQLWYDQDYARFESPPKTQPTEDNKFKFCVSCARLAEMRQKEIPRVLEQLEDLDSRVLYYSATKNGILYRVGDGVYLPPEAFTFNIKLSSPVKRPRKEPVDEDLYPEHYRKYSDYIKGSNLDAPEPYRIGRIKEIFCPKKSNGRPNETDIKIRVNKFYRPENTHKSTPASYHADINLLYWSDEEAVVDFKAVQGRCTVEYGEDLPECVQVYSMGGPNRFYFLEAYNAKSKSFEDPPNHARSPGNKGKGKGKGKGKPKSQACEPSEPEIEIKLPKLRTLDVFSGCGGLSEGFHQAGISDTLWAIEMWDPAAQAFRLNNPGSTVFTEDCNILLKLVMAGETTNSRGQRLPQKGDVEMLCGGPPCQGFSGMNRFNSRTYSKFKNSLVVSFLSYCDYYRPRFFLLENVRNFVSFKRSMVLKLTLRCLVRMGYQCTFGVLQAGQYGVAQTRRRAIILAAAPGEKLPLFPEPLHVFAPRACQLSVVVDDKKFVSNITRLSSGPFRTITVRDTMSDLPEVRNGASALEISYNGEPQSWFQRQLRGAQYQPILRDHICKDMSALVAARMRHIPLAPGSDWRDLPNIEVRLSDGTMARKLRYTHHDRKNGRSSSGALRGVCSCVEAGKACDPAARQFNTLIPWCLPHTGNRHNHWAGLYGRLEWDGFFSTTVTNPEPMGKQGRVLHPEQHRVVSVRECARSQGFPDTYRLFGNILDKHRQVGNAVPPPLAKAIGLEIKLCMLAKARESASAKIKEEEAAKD
NS3 helicase inh – blocks Hepatitis C virus NS3 helicase unwinding; NS3 helicase DNA unwinding, Cy5 molecular beacon fluorescence; inhibition, % at 10.9 µM; 290,000 tested, 0.56% active;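 active = inhibition above the mean of all tested compounds plus 3 SD, set per campaign, cut at about 35% in these data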;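 note: 0% = DMSO wells and 100% = thioflavine S control wells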
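test system = hepatitis C virus NS3 helicase domain fragment enzyme | reagent = annealed dual-labelled DNA beacon duplex, ATP-started | times = 1 h at 25 °C | detection = Cy5 fluorescence, 0 and 60 min reads | read-out basis = percent inhibition from t60/t0 fluorescence ratio | control set = DMSO and thioflavine S | replication = one well per compound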
NSD2 HMT inh – inhibitors of human histone methyltransferase NSD2. NSD2 peptide methylation, AlphaScreen, 120 min. 310,000 tested, 0.54% active. inhibition, % at 12.5 µM
Casp6 inh – blocks human caspase-6 cleavage activity; purified caspase-6, Z-VEID-R110 cleavage fluorescence; 350,000 tested, 0.53% active; inhibition, % at 12.5 µM;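 active = mean inhibition across replicates at least about 35%, with every replicate also reaching that limit, limit read from the data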;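 note: 0% = median of neutral control wells and 100% = no fluorescence left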
DNMT1 inh conf – DNMT1 inhibition confirmation, single concentration | inhibition, % at 10 µM | 2,300 tested, 8% active | DNMT1 molecular beacon HinP1I cleavage, fluorescence | shares compounds with DNMT1 block;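 active = average inhibition of at least 30% in the single-concentration confirmation test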
DNMT1 interf – beacon fluorescence artifact counter-screen; shares compounds with DNMT1 block; DNMT1 molecular beacon spectral interference counterscreen, fluorescence 485/520; activation (fluorescence interference), % at 10 µM; 2,300 tested, 1% active;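 active = activation of at least 30% at 10 µM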;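 note: DNMT1 catalytic domain with a HinP1I cleavage step and a FAM/dabcyl DNA beacon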
An asterisk follows results filed as active; . = not tested or not shown. In the library only some 1.5% were active in any assay of this set; here they are far more common. Cut-off read from the data, not from the text of the source, unless noted: active = inhibition above about 50%; inactive = the rest.

SMILES	DNMT1 block	NS3 helicase inh	NSD2 HMT inh	Casp6 inh	DNMT1 inh conf	DNMT1 interf
CCC(=O)N1CC(=O)N2[C@@H](CO)[C@H](c3ccc(C#Cc4cccnc4)cc3)[C@@H]2C1	.	.	.	-1	.	.
C[C@H]1CN([C@@H](C)CO)S(=O)(=O)c2ccc(C#CC3(O)CCCC3)cc2O[C@@H]1CN(C)C(=O)Nc1ccccc1	.	.	.	2	.	.
COc1ccccc1C(=O)NC(=S)Nc1ccc(N2CCCC2)cc1	68*	-13	-1	0	5	4
O=C(C[C@H]1CC[C@H]2[C@@H](COC[C@H](O)CN2Cc2ccccc2F)O1)N1CCc2ccccc2C1	.	.	.	-3	.	.
Cc1ccc(C(=O)NCC(=O)OCN2C(=O)c3ccccc3C2=O)cc1C	3	.	-3	-1	.	.
COc1cc(/C=C(\C#N)C(=O)Nc2cccc(C(=O)O)c2)ccc1OCc1ccc(C)cc1	5	-4	1	4	.	.
Cc1cc(=O)oc2cc(OCC(=O)N/N=C/c3ccccc3O)ccc12	61*	-2	3	-2	1	-2
COC(=O)c1ccc(N2CCOCC2)c(NC(=O)c2ccc3c(c2)OCO3)c1	1	1	-2	.	.	.
O=C(NCc1ccco1)c1nc2nc(-c3cccs3)cc(C(F)(F)F)n2n1	56*	6	-3	.	6	6
COc1ccccc1NC(=S)N=Nc1c(O)[nH]c2ccc(Br)cc12	89*	-1	0	0	3	-3
COC(Cn1cc(C)c(=O)[nH]c1=O)OC	0	-14	-2	1	.	.
C/C=C/c1ccc([C@@H]2[C@@H](CO)N3C(=O)CN(Cc4ccccc4)C[C@@H]23)cc1	.	.	.	2	.	.
CCN(CC)C(=O)NC1CC(=O)N(c2ccc(OC)cc2)C1 (stereo not drawn)	1	4	-2	-1	.	.
C[C@@H]1CN([C@@H](C)CO)C(=O)c2cc(C#CCc3ccccc3)cnc2O[C@@H]1CN(C)CC1CC1	.	.	.	0	.	.
CSc1nc(SCCO)c2sc3nc(-c4ccco4)c4c(c3c2n1)CC(C)(C)OC4	98*	31	.	.	8	1
CNC[C@@H]1Oc2ccc(NC(=O)Nc3ccc4c(c3)OCO4)cc2CC(=O)N([C@H](C)CO)C[C@H]1C	.	.	.	-1	.	.
C[C@@H]1CCCCO[C@H](CN(C)Cc2ccccc2)[C@@H](C)CN([C@@H](C)CO)C(=O)c2cc(NC(=O)C3CCCCC3)ccc2O1	.	.	.	1	.	.
CC(=O)c1c(C)oc(C)c1CSCc1ccc(C(=O)O)o1	78*	15	29	.	6	3
O=C(CNC(=O)c1ccco1)NCC(=O)OCc1ccc(Cl)cc1Cl	66*	2	.	1	1	5
Cc1cc(C(F)(F)F)c(C#N)c(SCC(=O)Nc2nc3ccccc3s2)n1	83*	-1	30	-1	23	11
COc1ccccc1NC(=O)N1[C@@H]2CNC[C@H]1C2c1ccc(-c2ccccc2OC)cc1 (stereo partly drawn)	.	.	.	-1	.	.
Nc1nnnn1/N=C/c1cc(Cl)cc(Cl)c1OCc1ccc(Cl)cc1Cl	59*	0	0	.	2	2
N#Cc1c(NCCN)nc(NCc2ccccc2)c2c1CCN(Cc1ccccc1)C2	77*	-60	.	.	3	-2
CC1CCCC(NC(=O)c2cc(S(=O)(=O)N3CCOCC3)ccc2F)C1C (stereo not drawn)	0	29	2	0	.	.
CO[C@H]1CN(C)C(=O)c2cc(NC(C)=O)ccc2OC[C@H](C)N(C(=O)c2ccc(F)cc2)C[C@H]1C	.	.	.	7	.	.
SMILES	DNMT1 block	NS3 helicase inh	NSD2 HMT inh	Casp6 inh	DNMT1 inh conf	DNMT1 interf
O=C(Nc1ccc2oc(-c3ccccc3F)nc2c1)c1cncc(Br)c1	62*	-1	-1	.	2	2
COc1ccc(S(=O)(=O)N(C)C[C@@H]2Oc3ccc(NC(=O)Cn4cnnn4)cc3C(=O)N([C@H](C)CO)C[C@@H]2C)cc1	.	.	.	3	.	.
CCCNC(=O)N1CC2(C1)[C@@H](c1ccccc1)[C@@H](CO)N2Cc1cccc(F)c1	.	.	.	1	.	.
CCc1cccc(NC(=O)CCCCCC2NC(=O)NC2C)c1 (stereo not drawn)	1	-6	.	-3	.	.
O=[N+]([O-])c1ccc(COc2cccc(CNc3ccc(Br)cc3)c2)cc1	71*	5	-2	.	5	6
CCN(C(=O)c1cc2c(=O)[nH]c3ccc(C)cc3c2s1)c1ccccc1F	63*	-5	-3	-2	-1	-2
O=C1NN(c2ccccc2)C(=O)C1=Cc1ccccc1O	9	.	5	-1	.	.
CCC(=O)N1C[C@@H](C)[C@@H](OC)CN(C)C(=O)c2cc(NC(=O)c3ccc(F)cc3)ccc2OC[C@H]1C	.	.	.	1	.	.
CCn1c(CNC(=O)COc2ccc(C(C)C)cc2)nnc1SCC(=O)Nc1ccccc1C(C)C	-3	-4	0	.	.	.
C[C@@H]1CN([C@@H](C)CO)C(=O)c2cc(NC(=O)CCC(F)(F)F)ccc2O[C@H]1CN(C)S(=O)(=O)c1cn(C)cn1	.	.	.	-2	.	.
COc1ccc(S(=O)(=O)Nc2ccc3c(c2)[C@@H]2C[C@H](CC(=O)NCC4CC4)O[C@H](CO)[C@@H]2O3)cc1	.	.	.	2	.	.
O=C(CSc1nnc(-c2ccco2)n1Cc1ccccc1)NC(=O)NCc1ccccc1	0	-4	3	.	.	.
C[C@@H]1CN([C@H](C)CO)C(=O)c2cc(-c3ccccc3F)cnc2O[C@@H]1CN(C)Cc1ccc(F)cc1	.	.	.	0	.	.
COc1ccc(OC)c(S(=O)(=O)Nc2cc(OC)c(Cl)cc2OC)c1	69*	-5	-2	.	4	6
O=C(c1cnccn1)N1CC(=O)N2[C@H](CO)[C@@H](c3ccc(/C=C/c4ccccc4)cc3)[C@@H]2C1	.	.	.	1	.	.
C=CCSc1nc2sc3c(c2c(=O)n1CC=C)CCc1ccccc1-3	-2	-3	1	.	.	.
Cc1cccc(NC(=S)NC2CC3CCCC(C2)N3Cc2cccs2)c1 (stereo not drawn)	84*	-20	-1	.	3	1
O=[N+]([O-])c1ccccc1/C=C/C=N/n1c(-c2cc(-c3ccccc3)n[nH]2)n[nH]c1=S	53*	-1	3	-1	20	-4
Cn1cc(/C=N/NC(=O)c2cc3cc(Br)ccc3o2)c2ccccc21	9	-10	22	4	.	.
C=CC[C@@H](CC(=O)N[C@@H](CO)Cc1ccccc1)C(=O)NC[C@@H](OC(=O)[C@@H](CC=C)CC(=O)OC(C)(C)C)c1ccccc1	57*	.	.	0	7	5
Cc1ccc(-c2[nH]ncc2/C=N/n2c(COc3ccccc3C)nc3ccccc3c2=O)cc1	70*	6	-2	.	0	-2

Screening data (PubChem)
